Measured values pooled from the literature.
Cell line: CAKI-1
Read-out: cell growth or viability

Compound | test | conditions | measurement | value
Cc1cc(C)n(C(=S)[S][Au][PH](CCCCCC[PH]([Au][S]C(=S)n2nc(C)cc2C)(c2ccccc2)c2ccccc2)(c2ccccc2)c2ccccc2)n1 |  |  | GI50 | 2160 nM
COc1ccc(-c2ccc(-c3ccc(C(=N)N)nc3)s2)cc1Cl |  |  | GI50 | 1740 nM
COc1ccc(C(=O)/C=C/c2cccc(Cl)c2Cl)cc1S(N)(=O)=O | SRB | 10 µM | inhibition | 106%
CC(=O)OC[C@H]1O[C@@H]([S-])[C@H](OC(C)=O)[C@@H](OC(C)=O)[C@@H]1OC(C)=O.CCP(CC)CC.[Au+] | resazurin |  | IC50 | 2290 nM
COc1cc(Nc2nccc(-c3cnn4nc(OC)ccc34)n2)cc(C(F)(F)F)c1 | ATP luminescence |  | IC50 | 310 nM
COc1ccc(C(=O)/C=C/c2cc3c(cc2Br)OCO3)cc1S(N)(=O)=O | SRB | 48 h | GI50 | 4600 nM
CC(C)C[C@H](NC(=O)[C@H](Cc1ccccc1)NC(=O)c1cnccn1)B(O)O | ATP luminescence |  | IC50 | 10 nM
[Cl-].[Cl-].[Ti+4].c1cc[cH-]c1.c1cc[cH-]c1 | XTT | 24 h | IC50 | > 200000 nM
S=C([S][Au-][P+](CCCCCC[P+]([Au-][S]C(=S)n1cccn1)(c1ccccc1)c1ccccc1)(c1ccccc1)c1ccccc1)n1cccn1 |  |  | GI50 | 7150 nM
COc1ccc(-c2ccc(-c3ccc(C(=N)N)nc3)s2)cc1 |  |  | GI50 | 1640 nM
O=C1Nc2ccccc2C1=NNc1nnc2n1N=C(c1ccccc1)CS2 | SRB | 10 µM | inhibition | 21%
